# Sampled rows, rich in hits. Any-hit rate of the full collection: about 1.2%.
# GC-A act: GC-A (human) enzyme activation. P16066. 0.14% of 370,000 active. activation, % at 10 µM. HEK293 GC-A cells, cGMP TR-FRET, EC30 ANP; 0% at EC30 ANP, 100% saturating ANP; in the data active means activation above about 40%
# ASAP1 inh: ASAP1 ArfGAP inhibition | Q9ULH1 | ASAP1-stimulated ARF1 GTP hydrolysis, GDP FP detection | inhibition, % at 16.5 µM | 0.19% of 360,000 active; in the data active means inhibition above about 25%;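 further: 0% = vehicle with enzyme and substrate and 100% = no enzyme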
# HCV core dimer: HCV core protein dimerization inhibition | TR-FRET GST/Flag-core106 dimerization, 1536-well | inhibition, % at 5 µM | 0.33% of 300,000 active | AID 1899;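 active means inhibition above the mean of all tested compounds plus 3 SD, set per screening campaign, cut at about 45% in these data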
#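 Assay system: Tagged HCV core106 pair (GST and Flag) | Buffer or medium: KF-containing HEPES buffer, pH 7.45, DTT, CHAPS, BSA | Also added: Eu donor and XL665 acceptor anti-tag antibodies | Dosing: One concentration, 5 µM, in 0.5% DMSO | Timing: 4 h at 22.5 °C | Technique: TR-FRET 671 and 617 nm emission | Repeats: Singlicate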
# GC-B act: GC-B (human) receptor activation | P20594 | HEK293-GC-B cells, CNP EC30, cGMP TR-FRET; 0% at EC30 CNP, 100% saturating CNP | activation, % at 10 µM | 0.11% of 370,000 active;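 active means activation at 10 µM reaching about 35% in either raw or pattern-adjusted values, limit read from the data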
# ARFGAP1 inh: inhibitors of rat ARFGAP1. Q62848. Arfgap1-stimulated ARF1 GTP hydrolysis, GDP FP detection. inhibition, % at 16.5 µM. 0.26% of 360,000 active;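 active means inhibition above a per-plate limit, mean inhibition of low control wells plus 3 SD, cut at about 25% in these data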;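 further: 0% = DMSO wells with enzyme and 100% = wells lacking Arfgap1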
# Target sequence (Q62848 1-136 limits assumed): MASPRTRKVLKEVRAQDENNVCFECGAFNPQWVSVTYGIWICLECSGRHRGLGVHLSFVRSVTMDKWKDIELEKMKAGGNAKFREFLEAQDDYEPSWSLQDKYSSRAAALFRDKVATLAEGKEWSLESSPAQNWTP
#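 Material – truncated rat Arfgap1 GAP domain · Buffer or medium – HEPES-based buffer, pH 7.5 · Reagent – human ARF1(Δ1-17)-GTP substrate · Dosing – 16.5 µM single point, 1.26% DMSO · Schedule – GTP hydrolysis reaction 2 h at 25 °C · Technique – GDP detection by fluorescence polarization · Benchmarks – No-Arfgap1 wells (100%) versus DMSO full-reaction wells (0%) · Repeats – single replicate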
# Fh CTSL1 inh: cathepsin L1 inhibition, PFM18AAP counter-screen; 0.49% of 300,000 active; inhibition, % at 5.96 µM; AID 1906; recombinant F. hepatica cathepsin L1, Z-Leu-Arg-MCA fluorescence;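 active means inhibition above the mean of all tested compounds plus 3 SD, set per screening campaign, cut at about 17% in these data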;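 further: 0% = plate median of test compound wells and 100% = 1 µM Z-Phe-Ala-diazomethylketone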
# Starred values were filed as active, the others as inactive; . = no result shown.
SMILES,GC-A act,ASAP1 inh,HCV core dimer,GC-B act,ARFGAP1 inh,Fh CTSL1 inh
O=C(CSc1nnc(CNC(=O)c2ccco2)o1)Nc1ccc(Br)cc1,-1,1,3,-4,18,3
O=C(CSc1nncs1)NC1CCCCCCC1,4,-1,.,5,-2,.
Cc1ccc(C(=O)Nc2ccc(N3CCCC3)cc2)c(C)c1,-2,-2,5,2,10,-1
CCOC(=O)C1=C(CSc2nc(C)cc(C)c2C#N)OC(N)=C(C#N)C1c1ccccc1 (stereo not given),-8,8,18,2,-1,2
CCCS(=O)(=O)c1c(S(=O)(=O)CCC)c2ccc(C(N)=O)cn2c1C(=O)c1ccccc1,35,0,.,42*,1,.
Cc1ccc2c(c1)C1(OCCCO1)C(=O)N2,1,-3,4,3,0,1
Cc1ccc(C(C(=O)NCC2CCCO2)N(C(=O)c2snc(C(N)=O)c2N)c2ccc(F)cc2)o1 (stereo not given),-13,-6,-10,-5,-1,3
N#Cc1c(-c2ccco2)cc(-c2ccccn2)nc1N,-3,-12,73*,0,-7,4
COCCn1c(SCC(=O)NC(=O)NC(C)C)nc2ccccc21,42*,15,1,-3,23,-1
COc1ccccc1N1CC(C(=O)Nc2nnc(SCC(=O)N3CCCC3)s2)CC1=O (stereo not given),2,4,1,1,-1,3
CCN1CCN(Cc2ccc(NC(=O)c3ccc(C)c(NC(=O)C(=O)c4c[nH]c5ccccc45)c3)cc2C(F)(F)F)CC1,1,10,-24,-6,11,2
O=C(CSc1nnnn1-c1ccccc1)CSc1nnnn1-c1ccccc1,-3,6,9,-2,16,22*
O=C1NCCN(Cc2ccc(Cl)c(F)c2)C1CC(=O)N1CCCO1 (stereo not given),2,1,-4,8,0,-9
O=C(COC(=O)c1cc([N+](=O)[O-])ccc1NCc1ccccc1)NC1CCCc2ccccc21 (stereo not given),-5,-11,59*,-1,8,0
CC(C)(C)c1nnc2sc(SC/C(O)=C(\C#N)c3nc4ccccc4[nH]3)nn2c1=O,-6,1,60*,-1,-10,-4
O=C(COC(=O)c1ccccc1O)NC1CCCc2ccccc21 (stereo not given),2,1,.,-6,-3,.
CC(=O)Nc1ccc(Nc2nc(C)c([N+](=O)[O-])c(Nc3ccc(NC(C)=O)cc3)n2)cc1,33,8,-2,38*,-6,-1
CC(=O)NC(c1ccc(C(C)C)cc1)c1c(O)ccc2ccccc12 (stereo not given),47*,-1,0,-7,-11,3
Cc1cc(=O)oc2c(C)c(OCC(=O)NC3CC(C)(C)NC(C)(C)C3)ccc12,2,8,-3,-5,-1,0
COc1ccccc1CNC(=O)COC(=O)COc1ccccc1Cc1ccccc1,-1,-5,-1,2,5,17*
O=C(Nc1nnc(SCc2ccccn2)s1)C1CC(=O)N(c2ccc(F)cc2)C1 (stereo not given),-3,9,55*,9,-9,-2
CCC(C)n1nnc2c(=O)oc3ccccc3c21 (stereo not given),3,.,1,-1,.,-5
Cc1cccc(Cc2cnc(NC(=O)CN3C(=O)/C(=C/c4ccccc4)SC3=S)s2)c1,1,12,62*,0,11,3
Cc1ccccc1OCCSc1nc(N(C)C)nc(N(C)C)n1,-8,-12,-5,-2,7,1
COc1ccc(C2=Nc3ccccc3NC(=O)C2N(Cc2ccc(F)cc2)C(=O)c2ccco2)cc1 (stereo not given),-21,1,.,-12,-8,.
CCOc1ccc2nc(N/C(N)=N/C(=S)Nc3cccc(C)c3)nc(C)c2c1,3,2,18,1,11,2
COc1ccc(NC(=O)Cn2cnc3ccccc3c2=O)cc1OC,2,-10,-1,-1,8,-3
O=C(CSc1nnnn1C1CCCCC1)N1CCc2ccccc21,0,7,-2,-1,8,-2
O=C(Nc1cccc(NC(=O)c2c(F)cccc2F)n1)c1c(F)cccc1F,0,14,-8,2,25*,0

# Source: PubChem BioAssay (several laboratories)
